Measured values reported in ChEMBL document CHEMBL1125878, “Aminoalkynyldithianes. A new class of calcium channel blockers” (J Med Chem, 1991).

Tests used:
Type in all cases: functional
[1] = species on record: Cavia porcellus; experiment: Antagonism of calcium-induced contractions of guinea pig ileal strips
How it was run: (§1)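 Guinea pig ileal strips held at 0.5 g resting tension, equilibrated 60 min, isometric recording. Depolarized with KCl (80 mM) 6 min, then cumulative CaCl2 0.2-8.0 mM; wash, control curve, then curves with three drug concentrations added right after KCl (6 min). Kb = concentration giving 2-fold rightward shift, from EC50 ratios; means of 3-10 experiments ± SE.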

[2] = The compound was tested for inhibition of calcium influx into neuronal (NG108-15) cells; settings: Mus musculus
How it was run: (§2)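 NG108-15 cells, differentiated with dibutyryl cAMP (1.0 mM, 4 days), loaded with Quin 2-AM (100 μM) 1 h at 37 °C, washed. Suspensions (ca. 3 × 10^6 cells) at 37 °C preincubated 1 min with drug, then depolarized with KCl (50 mM); fluorescence ex 339/em 492 nm. IC50 = half-maximal fluorescence decrease, logit analysis; means ± SE.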

[3] = The compound was tested for inhibition of calcium influx into neuronal (NG108-15) cells.; settings: Mus musculus; how it was run: as §2
[4] = species on record: Cavia porcellus; experiment: The compound was tested for antagonism of calcium-induced contractions of guinea pig ileal strips.; how it was run: as §1

SMILES | Kb [1] [nM] | also measured
CN(CC#CCCC1(C2(O)c3ccccc3Oc3ccccc32)SCCCS1)CCCCc1ccccc1 | 1900 | –
CCN(CC)CC#CCCC1(C(C)(O)c2ccccc2)SCCCS1 (stereo not drawn) | 2510 | –
CN(CC#CCCC1(C2(O)c3ccccc3Sc3ccccc32)SCCCS1)CCCCc1ccccc1 | 3400 | –
CN(CC#CCCC1(C2(O)c3ccccc3Sc3ccccc32)SCCCS1)CCCc1ccccc1 | 4160 | –
COc1ccc(N(C)CC#CCCC2SCCCS2)cc1OC | 2220 | –
CCN(C)CC#CCCC1(C2(O)c3ccccc3Sc3ccc(Cl)cc32)SCCCS1 (stereo not drawn) | 2530 | –
CCN(CC)CC#CCCC1(C2(O)c3ccccc3Sc3ccc(Cl)cc32)SCCCS1 (stereo not drawn) | 330 | –
CN(CC#CCCC1(c2ccccc2)SCCCS1)CCc1ccccc1 | 1740 | IC50 [2]: 5400 nM
CCN(CC#CCCC1(C2(O)c3ccccc3Oc3ccccc32)SCCCS1)C(C)C | 460 | –
CN(CC#CCCCC1SCCCS1)CCc1ccccc1 | 4150 | –
CCN(CC)CC#CCCC1(C(O)(c2ccccc2)C2CCCCC2)SCCCS1 (stereo not drawn) | 1140 | –
CC(C)N(CC#CCCCC1(C2(O)c3ccccc3Oc3ccccc32)SCCCS1)C(C)C | 200 | IC50 [2]: 4600 nM
CN(CC#CCCC1SCCCS1)CCc1cccc2ccccc12 | 1520 | –
CCN(CC)CC#CCCC1(Cc2ccccc2)SCCCS1 | 1960 | –
CN(CC#CCCC1SCCCS1)CCc1ccc2ccccc2c1 | 4730 | –
CN(CC#CCCC1(C2(O)c3ccccc3Oc3ccccc32)SCCCS1)CCCc1ccccc1 | 3090 | –
CN(C)CC#CCCC1(C2(O)c3ccccc3Oc3ccccc32)SCCCS1 | 1150 | –
CCN(C)CC#CCCC1(C2(O)c3ccccc3Sc3ccccc32)SCCCS1 | 570 | –
CCOC(=O)C1=C(C)NC(C)=C(C(=O)OC)C1c1cccc([N+](=O)[O-])c1 (stereo not drawn) [NITRENDIPINE] | 2 | IC50 [2]: 16 nM
OCCN1CCN(CC#CCCC2SCCCS2)CC1 | > 10000 | –
CCN(C)CC#CCCC1(C2(O)c3ccccc3Oc3ccccc32)SCCCS1 | 1510 | –

SMILES | Kb [1] [nM] | also measured
CN(CC#CCCC(O)(c1ccccc1)C1SCCCS1)CCc1ccccc1 (stereo not drawn) | 2250 | IC50 [2]: 1600 nM
CCN(CC)CC#CCCC1(C2(O)c3ccccc3C=Cc3ccccc32)SCCCS1 | 300 | –
COc1ccc(CCN(C)CCCC(C#N)(c2ccc(OC)c(OC)c2)C(C)C)cc1OC (stereo not drawn) [VERAPAMIL] | 20 | IC50 [2]: 6500 nM
CCN(CC)CC#CCCC1(C2(O)c3ccccc3CCc3ccccc32)SCCCS1 | 1270 | –
CN(CC#CCCC1(C(O)(c2ccccc2)c2ccccc2)SCCCS1)CCc1ccccc1 | 2650 | –
CN(CC#CCCC1(C(O)(c2ccccc2)c2ccccc2)SCCCS1)Cc1ccccc1 | 3170 | –
CN(CC#CCCCC1SCCCS1)Cc1ccccc1 | 4450 | –
COc1ccc([C@@H]2Sc3ccccc3N(CCN(C)C)C(=O)[C@@H]2OC(C)=O)cc1 [DILTIAZEM] | – | IC50 [3]: 14900 nM; Kb [4]: 47 nM
CCN(CC)CC#CCCC1(C(O)(c2ccccc2)C2CCCC2)SCCCS1 (stereo not drawn) | 980 | –
CN(CC#CCCC1SCCCS1)CCc1ccccc1 | 2270 | –
CN(CC#CCCC1SCCCS1)CCCc1ccccc1 | 2980 | –
CN(CC#CCCC1(C(O)(c2ccccc2)C2CCCCC2)SCCCS1)CCc1ccccc1 (stereo not drawn) | 3750 | –
CCN(CC)CC#CCCC1(C2(O)CCOc3ccccc32)SCCCS1 (stereo not drawn) | 1940 | –
CN(CC#CCCC1SCCCS1)CCCCc1ccccc1 | 3430 | –
CN1CCN(CC#CCCC2(C3(O)c4ccccc4Oc4ccccc43)SCCCS2)CC1 | 490 | –
CCN(CC)CC#CCCC1(C2(O)c3ccccc3Oc3ccccc32)SCCCS1 | 160 | IC50 [2]: 2300 nM
CCCN(CC#CCC1(c2ccccc2)SCCCS1)CCC | 1010 | IC50 [2]: 1700 nM
CCN(CC)CC#CCCCCC1SCCCS1 | > 5000 | –
CCN(CC)CC#CCCC1(C2(O)CCCc3ccccc32)SCCCS1 (stereo not drawn) | 830 | –
CCCN(CC#CCCCC1SCCCS1)CCC | 7500 | –
OC1(C2(CCC#CCN3CCCCC3)SCCCS2)c2ccccc2Sc2ccccc21 | 3660 | –

SMILES | Kb [1] [nM] | also measured
CCCN(CC#CCCCC1(C2(O)c3ccccc3Sc3ccccc32)SCCCS1)CCC | 770 | –
COc1ccc(CCN(C)CC#CCCC(O)(c2ccccc2)C2SCCCS2)cc1OC (stereo not drawn) | 1230 | IC50 [2]: 1800 nM
OC1(C2(CCC#CCN3CCCCC3)SCCCS2)c2ccccc2Oc2ccccc21 | 390 | IC50 [2]: 6400 nM
COc1ccc(CCN(C)CC#CCCC(O[Si](C)(C)C)(c2ccccc2)C2SCCCS2)cc1OC (stereo not drawn) | 570 | –
CCN(CC)CC#CCCCC1(C2(O)c3ccccc3Oc3ccccc32)SCCCS1 | 170 | IC50 [2]: 1000 nM
CN(CC#CCCC1SCCCS1)Cc1ccccc1 | 8020 | –
OC1(C2(CCC#CCN3CCCCC3)SCCCS2)c2ccccc2Sc2ccc(Cl)cc21 (stereo not drawn) | 6090 | –
CCN(CC)CC#CCCC1(C2(O)c3ccccc3Sc3ccccc32)SCCCS1 | 130 | –
CCN(C)CC#CCCC1SCCCS1 | – | IC50 [2]: > 10000 nM
CN(C)CC#CCCC1(C2(O)c3ccccc3Sc3ccccc32)SCCCS1 | 680 | –
CCCN(CC#CCCCC1(C2(O)c3ccccc3Oc3ccccc32)SCCCS1)CCC | 470 | –
CN(CC#CCCC1SCCCS1)Cc1ccc2ccccc2c1 | 8330 | –
CCN(CC)CC#CCCCCC1(C2(O)c3ccccc3Oc3ccccc32)SCCCS1 | 1740 | –
CCN(CC)CC#CCCC1(c2ccccc2)SCCCS1 | 900 | IC50 [2]: 6800 nM
CN(CC#CCCC1(C2(O)c3ccccc3Sc3ccc(Cl)cc32)SCCCS1)CCCc1ccccc1 (stereo not drawn) | > 7000 | –
CN(C)CC#CCCC1(C2(O)c3ccccc3Sc3ccc(Cl)cc32)SCCCS1 (stereo not drawn) | 2330 | –
COc1ccc(CCN(C)CC#CCC2(c3ccccc3)SCCCS2)cc1OC | 1170 | IC50 [2]: 1500 nM
CCN(CC)CC#CCC1(c2ccccc2)SCCCS1 | 4270 | IC50 [2]: 6400 nM
CN(CC#CCCC1(C(O)(c2ccccc2)c2ccccc2)SCCCS1)CCCc1ccccc1 | 1630 | –
CCN(CC)CC#CCCC1(C(c2ccccc2)c2ccccc2)SCCCS1 | 500 | –
CCN(CC)CC#CCCC(O)(c1ccccc1)C1SCCCS1 (stereo not drawn) | 6700 | IC50 [2]: 17700 nM
